The record followed here is the M2OR odorant receptor database.
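Also: active if original authors judged signal statistically different from baseline.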

The subject of one test is T1, OR1B1.
T1 sequence (whole entry): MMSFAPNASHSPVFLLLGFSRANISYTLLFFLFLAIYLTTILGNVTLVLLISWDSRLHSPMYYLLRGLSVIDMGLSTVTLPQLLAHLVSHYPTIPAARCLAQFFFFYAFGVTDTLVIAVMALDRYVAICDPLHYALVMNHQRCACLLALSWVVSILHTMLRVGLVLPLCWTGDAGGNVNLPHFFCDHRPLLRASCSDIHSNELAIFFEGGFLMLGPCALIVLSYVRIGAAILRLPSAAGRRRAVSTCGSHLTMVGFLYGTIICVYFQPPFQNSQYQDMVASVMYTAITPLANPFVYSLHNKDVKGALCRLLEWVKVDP
Particulars: stereoisomer not certain. A digest of the protocol:
(§1)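 Whether a receptor–molecule pair is responsive (active) rests on the original authors' judgment that its measured signal was statistically different from baseline. Pairs without that judgment are non-responsive (inactive). Sources used varied assay methods, commonly transient luciferase assays in mammalian cell lines.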
As to `CC1=C(O)C(=O)C(C)O1` (stereo not drawn), the “odorant receptor agonist call” value is “inactive”.
With `CC1CCCCCCCCCCCCC(=O)C1` (stereo not drawn), the “odorant receptor agonist call” value is “inactive”.
On the same count and under the same terms, with `CCC1OC(=O)C(O)=C1C` (stereo not drawn) the entry was “inactive”; with `CC1=C(O)C(=O)OC1C` (stereo not drawn), “inactive”.
The same measure, in the same setting: with `CC(CO)CS` (stereo not drawn) the entry was “inactive”; with `CCC(S)C(C)CO` (stereo not drawn), “inactive”.
As to `CCCC(S)CCOC(C)=O` (stereo not drawn), the “odorant receptor agonist call” value is “inactive”.
In the case of `CCCCCC(=O)C(C)C(C)=O` (stereo not drawn), the “odorant receptor agonist call” value is “inactive”.
On the same count and under the same terms, with `Cc1cnc(C)c(C)n1` the entry was “inactive”; with `CCCCC(S)C(C)CO` (stereo not drawn), “inactive”.
The same measure, in the same setting: with `CCCCCCC=CCCC=O` the entry was “inactive”.
Take `CC1=NC(C)C(C)S1` (stereo not drawn): the “odorant receptor agonist call” value is “inactive”.
Same read-out and setting: the entry for `CCCCCC(S)C(C)CO` (stereo not drawn) is “inactive”; for `CCC1OC(C)=C(O)C1=O` (stereo not drawn) it is “inactive”.
With `CC(=O)c1c(C)c([N+](=O)[O-])c(C(C)(C)C)c([N+](=O)[O-])c1C`, the “odorant receptor agonist call” value was “inactive”.

The target in the next test is T2, OR1C1 (Homo sapiens) (UniProt Q15619).
T2 sequence (whole entry): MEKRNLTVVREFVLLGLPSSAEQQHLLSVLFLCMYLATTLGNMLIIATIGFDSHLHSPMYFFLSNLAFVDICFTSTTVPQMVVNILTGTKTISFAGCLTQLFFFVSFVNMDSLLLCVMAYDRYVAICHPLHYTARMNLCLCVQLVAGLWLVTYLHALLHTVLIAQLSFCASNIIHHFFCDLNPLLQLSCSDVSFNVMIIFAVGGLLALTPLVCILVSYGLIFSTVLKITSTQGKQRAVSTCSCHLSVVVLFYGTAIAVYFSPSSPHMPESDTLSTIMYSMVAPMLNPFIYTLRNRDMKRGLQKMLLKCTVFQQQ
The following applies: stereoisomer not certain. A digest of the protocol:
as §1
As for `O=c1ccc2ccccc2o1`, the “odorant receptor agonist call” value is “active”.
Still for that read-out and setting: with `CC1=C(O)C(=O)C(C)O1` (stereo not drawn) the entry was “inactive”; with `CC1CCCCCCCCCCCCC(=O)C1` (stereo not drawn), “inactive”.
The same measure, in the same setting: the entry for `CCC1OC(=O)C(O)=C1C` (stereo not drawn) is “inactive”.
Still for that read-out and setting: the entry for `CC1=C(O)C(=O)OC1C` (stereo not drawn) is “inactive”; for `CC(CO)CS` (stereo not drawn) it is “inactive”.
For the compound `CCC(S)C(C)CO` (stereo not drawn), the “odorant receptor agonist call” value was “inactive”.
`CCCC(S)CCOC(C)=O` (stereo not drawn): the “odorant receptor agonist call” value was “inactive”.
The same measure, in the same setting: with `CCCCCC(=O)C(C)C(C)=O` (stereo not drawn) the entry was “inactive”.
The same measure, in the same setting: the entry for `Cc1cnc(C)c(C)n1` is “inactive”; for `CCCCC(S)C(C)CO` (stereo not drawn) it is “inactive”.
The same measure, in the same setting: with `CCCCCCC=CCCC=O` the entry was “inactive”; with `CC1=NC(C)C(C)S1` (stereo not drawn), “inactive”; with `CCCCCC(S)C(C)CO` (stereo not drawn), “inactive”.
In the case of `CCC1OC(C)=C(O)C1=O` (stereo not drawn), the “odorant receptor agonist call” value was “inactive”.
Consider `CC(=O)c1c(C)c([N+](=O)[O-])c(C(C)(C)C)c([N+](=O)[O-])c1C`, for which the “odorant receptor agonist call” value is “inactive”.

The next test has as its target T3, OR1D2 (Homo sapiens) (UniProt P34982).
T3 sequence (whole entry): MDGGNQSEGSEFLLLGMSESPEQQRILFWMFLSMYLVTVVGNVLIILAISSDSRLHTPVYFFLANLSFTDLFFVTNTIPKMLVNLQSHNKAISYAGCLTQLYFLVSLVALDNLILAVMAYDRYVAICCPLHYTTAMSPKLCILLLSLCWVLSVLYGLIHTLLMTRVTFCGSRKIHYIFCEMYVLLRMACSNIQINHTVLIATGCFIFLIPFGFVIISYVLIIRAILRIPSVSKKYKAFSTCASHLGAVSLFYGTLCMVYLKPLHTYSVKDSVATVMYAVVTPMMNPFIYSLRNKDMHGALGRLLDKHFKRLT
The following applies: stereoisomer not certain. A digest of the protocol: as §1
In the case of `CC1=C(O)C(=O)C(C)O1` (stereo not drawn), the “odorant receptor agonist call” value is “inactive”.
Same read-out and setting: with `CCC1OC(=O)C(O)=C1C` (stereo not drawn) the entry was “inactive”; with `CC1=C(O)C(=O)OC1C` (stereo not drawn), “inactive”; with `O=C(O)CCc1ccccc1`, “inactive”.
As for `O=CCCCc1ccccc1`, the “odorant receptor agonist call” value is “active”.
Regarding `CC(C)(C)c1ccc(OCC=O)cc1`, the “odorant receptor agonist call” value is “active”.
Regarding `CC(C=O)Cc1ccc(C(C)C)cc1` (stereo not drawn), the “odorant receptor agonist call” value is “active”.
Regarding `CC=Cc1ccc(OC)cc1`, the “odorant receptor agonist call” value is “inactive”.
With `O=CCCc1ccccc1`, the “odorant receptor agonist call” value is “active”.
Still for that read-out and setting: the entry for `CC(CO)CS` (stereo not drawn) is “inactive”.
Consider `CCC(S)C(C)CO` (stereo not drawn), for which the “odorant receptor agonist call” value is “inactive”.
Take `CCCC(S)CCOC(C)=O` (stereo not drawn): the “odorant receptor agonist call” value is “inactive”.
The same measure, in the same setting: the entry for `CCCCCC(=O)C(C)C(C)=O` (stereo not drawn) is “inactive”; for `CC(C=O)Cc1ccc(C(C)(C)C)cc1` (stereo not drawn) it is “inactive”.
The same measure, in the same setting: with `Cc1cnc(C)c(C)n1` the entry was “inactive”; with `CCCCC(S)C(C)CO` (stereo not drawn), “inactive”; with `CCCCCCC=CCCC=O`, “inactive”.
`CC(CCO)c1ccccc1` (stereo not drawn): the “odorant receptor agonist call” value is “inactive”.
Still for that read-out and setting: with `CC1=NC(C)C(C)S1` (stereo not drawn) the entry was “inactive”; with `CC(CC=O)c1ccccc1` (stereo not drawn), “active”; with `CC(C)c1ccccc1`, “inactive”.
In the case of `CCCCCC(S)C(C)CO` (stereo not drawn), the “odorant receptor agonist call” value was “inactive”.
